Three compounds from paper PMC7557999 (ACS Omega, 2020) can be followed below.

The test system of assay [1] is MCF7 cells. Put plainly: Colony formation assay. The format is cell-based, Human. As to conditions: 0.15, 0.45 and 0.75 μM, 6 days.
In the next assay the target is T1, STEP (Homo sapiens, UniProt P54829).
T1 sequence (P54829 300-555 limits assumed): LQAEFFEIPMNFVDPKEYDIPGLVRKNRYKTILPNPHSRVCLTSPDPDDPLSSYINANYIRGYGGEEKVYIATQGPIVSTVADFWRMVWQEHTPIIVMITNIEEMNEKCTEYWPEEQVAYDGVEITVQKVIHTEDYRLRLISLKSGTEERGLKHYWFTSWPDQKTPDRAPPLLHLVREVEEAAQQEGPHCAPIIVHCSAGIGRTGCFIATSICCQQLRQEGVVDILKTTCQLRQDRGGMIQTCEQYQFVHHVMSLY
The experiment in a line: PTP activity assay. Type of assay: biochemical. Put shortly:
(§1)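 Human catalytic domains were His-tagged, expressed in E. coli BL21(DE3) with 0.4 mM IPTG overnight at 20 °C, and purified under native conditions. The pNPP hydrolysis buffer was 10 mM NaAc-HAc, 1 mM EDTA, 1 mM DTT, pH 5.5, with 0.1 vol % test compound or DMSO at 37 °C. A405 was read every 20 s for 30 min.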

For another assay, the target named is T2, PTP1B (Homo sapiens, UniProt P18031).
T2 sequence (P18031 3-277 limits assumed): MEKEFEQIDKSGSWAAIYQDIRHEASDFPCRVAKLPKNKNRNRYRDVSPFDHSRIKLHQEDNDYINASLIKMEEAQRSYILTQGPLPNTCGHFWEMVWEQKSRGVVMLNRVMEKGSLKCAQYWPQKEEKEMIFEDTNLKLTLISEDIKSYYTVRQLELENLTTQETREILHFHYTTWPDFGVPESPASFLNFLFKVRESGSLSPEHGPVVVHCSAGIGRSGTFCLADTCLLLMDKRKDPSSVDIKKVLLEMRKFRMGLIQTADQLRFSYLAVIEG
Put plainly: PTP activity assay. Type of assay: biochemical. As to conditions: for inhibition type (Lineweaver–Burk plot), PTP1B: Lineweaver–Burk plot analysis. Put shortly:
as §1

Assay [2] concerns MCF7 cells. Put plainly: MTT assay, MCF7 cell proliferation. The format is cell-based. As to conditions: Homo sapiens, MCF7, 24 h, read-out: IC50, MCF7 cell proliferation. Put shortly: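 MCF7 cells were grown in DMEM or RPMI-1640 with 10% FBS at 37 °C and 5% CO2, then seeded in 96-well plates. Test compound was added at various amounts, with DMSO as vehicle, for 24 h. MTT (5 mg/mL stock) was added for 4 h, then SDS-HCl overnight. A570 was read and IC50 calculated by the plate reader. Values are mean ± SD of triplicate assays.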

The test system of another assay is c-JUN. Put plainly: Western blotting of c-JUN in MCF7 cells. As to conditions: MCF7 cells, 1.5, 7.5 and 15 μM, 24 h. The format is cell-based, Human. In a few lines: (§2)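 MCF7 cells were treated for 24 h with 0, 1.5, 7.5 or 15 μM test compound. Lysates were immunoblotted with antibodies to c-JUN, p-ERK and total ERK, with GAPDH as internal control.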
Assay [3] relates to MCF7 cells. The experiment in a line: RNA sequencing assay of treated MCF7 cells. As to conditions: vs control, three repeats. The format is cell-based, Human. In a few lines: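 MCF7 cells were treated with test compound alongside a control group, three repeats per group. Libraries were prepared with NEBNext Ultra and sequenced on an Illumina HiSeq. Differential expression used DESeq/Cuffdiff with cutoffs of log2 fold change >1 or […], Q value <0.05 and FPKM >1.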

In a further assay the target is T3, SHP1 (Homo sapiens, UniProt P29350).
T3 sequence (P29350 244-515 limits assumed): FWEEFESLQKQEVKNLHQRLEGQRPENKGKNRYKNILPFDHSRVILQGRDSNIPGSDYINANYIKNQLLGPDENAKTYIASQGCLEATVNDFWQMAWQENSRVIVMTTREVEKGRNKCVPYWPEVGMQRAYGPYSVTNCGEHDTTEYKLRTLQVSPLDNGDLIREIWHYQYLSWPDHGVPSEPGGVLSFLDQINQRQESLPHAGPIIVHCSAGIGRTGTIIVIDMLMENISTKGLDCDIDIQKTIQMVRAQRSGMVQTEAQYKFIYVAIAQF
The experiment in a line: PTP activity assay. Type of assay: biochemical. As to conditions: for inhibition type (Lineweaver–Burk plot), SHP1: Lineweaver–Burk plot analysis. Put shortly: as §1

The target in another assay is T4, LYP (Homo sapiens, UniProt Q9Y2R2).
T4 sequence (Q9Y2R2 24-289 limits assumed): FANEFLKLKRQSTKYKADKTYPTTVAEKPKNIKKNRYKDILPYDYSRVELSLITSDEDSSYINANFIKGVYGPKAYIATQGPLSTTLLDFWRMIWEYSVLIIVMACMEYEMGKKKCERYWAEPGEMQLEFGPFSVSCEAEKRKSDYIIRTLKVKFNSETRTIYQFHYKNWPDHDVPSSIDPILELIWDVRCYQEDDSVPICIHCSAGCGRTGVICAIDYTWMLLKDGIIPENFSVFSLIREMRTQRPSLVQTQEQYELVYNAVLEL
The experiment in a line: PTP activity assay. Type of assay: biochemical. In a few lines: as §1

In the next assay the target is T5, SHP2 (Homo sapiens, UniProt Q06124).
T5 sequence (Q06124 247-517 limits assumed): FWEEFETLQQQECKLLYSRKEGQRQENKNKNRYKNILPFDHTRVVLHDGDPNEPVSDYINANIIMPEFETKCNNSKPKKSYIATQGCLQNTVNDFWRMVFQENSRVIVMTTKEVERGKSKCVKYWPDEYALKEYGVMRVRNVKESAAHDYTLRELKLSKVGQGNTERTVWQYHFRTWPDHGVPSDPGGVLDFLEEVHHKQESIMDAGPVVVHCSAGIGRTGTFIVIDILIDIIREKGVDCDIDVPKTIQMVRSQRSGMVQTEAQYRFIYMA
The experiment in a line: PTP activity assay. The format is biochemical. As to conditions: for inhibition type (Lineweaver–Burk plot), SHP2: Lineweaver–Burk plot analysis. In a few lines:
as §1

For another assay, the system named is p-ERK. The experiment in a line: Western blotting of ERK phosphorylation in MCF7 cells. Type of assay: cell-based, Human. As to conditions: MCF7 cells, 1.5, 7.5 and 15 μM, 24 h. Put shortly: as §2

SMILES strings stand for the structures.

For the compound `CC(=O)OC[C@]12Oc3ccc(-c4ccc(O)c5c4O[C@@]4(COC(C)=O)C(=C(O)C[C@@H](C)[C@H]4OC(C)=O)C5=O)c(O)c3C(=O)C1=C(O)C[C@@H](C)[C@H]2OC(C)=O` [PXB, Phomoxanthone B], the “colony formation of MCF7 cells” value in the assay on MCF7 cells [1] is recorded as “significantly reduced the colony formation”. Also, at STEP, the IC50 is greater than 150 µM. In addition, at PTP1B, the IC50 was 14.3 ± 2.2 µM and the “inhibition type (Lineweaver–Burk plot), PTP1B” value was “noncompetitive inhibitors”. The IC50 in the assay on MCF7 cells [2] is 16.2 ± 2.59 µM. The “JUN protein expression (western blot)” value with c-JUN was “upregulated the JUN protein expression”. Moreover, in the assay with MCF7 cells [3], the “CXCL2 log 2 fold change” value is 3.19, the “CXCL3 log 2 fold change” value is given as 1.58, the “CXCL8 log 2 fold change” value stood at 5.22 and the “CXCL10 log 2 fold change” value was found to be 5.96. In addition, in the assay on MCF7 cells [3], the “DDIT3 log 2 fold change” value is 2.92, the “GADD45A log 2 fold change” value is recorded as 1.39, the “IFI16 log 2 fold change” value was found to be 1.15 and the “IFI27 log 2 fold change” value turned out to be 4.02. Further, in the assay on MCF7 cells [3], the “IL1A log 2 fold change” value is given as 4.87, the “IL1B log 2 fold change” value is 3.23, the “IL6 log 2 fold change” value amounted to 3.98 and the “IL18 log 2 fold change” value is recorded as 1.73. For the same compound, in the assay on MCF7 cells [3], the “IL24 log 2 fold change” value came out at 7.08, the “IL32 log 2 fold change” value turned out to be 1.56, the “IL33 log 2 fold change” value turned out to be 4.82 and the “IRF1 log 2 fold change” value was 1.34. In addition, in the assay with MCF7 cells [3], the “IRF7 log 2 fold change” value stood at 2.53, the “JUN log 2 fold change” value came out at 3.16, the “NFKB2 log 2 fold change” value is 1.69 and the “RELB log 2 fold change” value came to 2.51. Further, in the assay on MCF7 cells [3], the “XAF1 log 2 fold change” value stood at 4.41. Besides, at SHP1, the IC50 stood at 32.1 ± 3.74 µM and the “inhibition type (Lineweaver–Burk plot), SHP1” value is “competitive inhibitors”. For the same compound, the IC50 against LYP was greater than 150 µM. On SHP2, the IC50 came to 11.9 ± 3.02 µM and the “inhibition type (Lineweaver–Burk plot), SHP2” value is reported as “noncompetitive inhibitors”. Moreover, in the assay with p-ERK, the “ERK phosphorylation (western blot)” value was “increased ERK phosphorylation”.
For the compound `CC(=O)OC[C@]12Oc3c(-c4ccc(O)c5c4O[C@@]4(COC(C)=O)C(=C(O)C[C@@H](C)[C@H]4OC(C)=O)C5=O)ccc(O)c3C(=O)C1=C(O)C[C@@H](C)[C@H]2OC(C)=O` [PXA, Phomoxanthone A], the “colony formation of MCF7 cells” value with MCF7 cells [1] was “significantly reduced the colony formation”. At STEP, the IC50 is greater than 150 µM. Further, on PTP1B, the IC50 worked out at 13 ± 1.13 µM and the “inhibition type (Lineweaver–Burk plot), PTP1B” value is reported as “noncompetitive inhibitors”. Besides, the IC50 in the assay with MCF7 cells [2] was found to be 16.4 ± 1.96 µM. In addition, in the assay on c-JUN, the “JUN protein expression (western blot)” value is listed as “upregulated the JUN protein expression”. In addition, in the assay on MCF7 cells [3], the “CXCL2 log 2 fold change” value is reported as 3.24, the “CXCL3 log 2 fold change” value is reported as 1.65, the “CXCL8 log 2 fold change” value is listed as 5.45 and the “CXCL10 log 2 fold change” value turned out to be 6.84. Besides, in the assay with MCF7 cells [3], the “DDIT3 log 2 fold change” value is recorded as 2.87, the “GADD45A log 2 fold change” value was determined as 1.41, the “IFI16 log 2 fold change” value was found to be 1.18 and the “IFI27 log 2 fold change” value is 4.22. In the assay on MCF7 cells [3], the “IL1A log 2 fold change” value is recorded as 4.78, the “IL1B log 2 fold change” value amounted to 3.30, the “IL6 log 2 fold change” value amounted to 4.00 and the “IL18 log 2 fold change” value is 1.78. For the same compound, in the assay with MCF7 cells [3], the “IL24 log 2 fold change” value turned out to be 6.37, the “IL32 log 2 fold change” value is 1.57, the “IL33 log 2 fold change” value was 4.45 and the “IRF1 log 2 fold change” value is reported as 1.50. In the assay with MCF7 cells [3], the “IRF7 log 2 fold change” value is on record as 2.76, the “JUN log 2 fold change” value was found to be 3.32, the “NFKB2 log 2 fold change” value turned out to be 1.62 and the “RELB log 2 fold change” value came out at 2.43. Besides, the “XAF1 log 2 fold change” value with MCF7 cells [3] was found to be 4.83. Also, at SHP1, the IC50 was 36.5 ± 2.02 µM and the “inhibition type (Lineweaver–Burk plot), SHP1” value is on record as “competitive inhibitors”. This compound also registered an IC50 at LYP greater than 150 µM. Also, at SHP2, the IC50 was found to be 20.5 ± 4.45 µM and the “inhibition type (Lineweaver–Burk plot), SHP2” value was “noncompetitive inhibitors”. Besides, in the assay on p-ERK, the “ERK phosphorylation (western blot)” value is “increased ERK phosphorylation”.
For `O=c1[nH]cc(F)c(=O)[nH]1` [5-fluorouracil, reference compound], in the assay on MCF7 cells [2], the IC50 came out at 25.1 ± 8.8 µM.
